In ChEMBL document CHEMBL1139068, “Amino acid-based enantiomerically pure 3-substituted 1,4-benzodiazepin-2-ones: a new class of anti-ischemic agents” (2007):

Assays:
[1] = Antiischemic activity in forebrain neurons assessed as apoptotic neuronal population at 100 uM after 20 mins; type: functional, Homo sapiens, Neuron
How it was run: (§1)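 Isolated forebrain neurons at 1×10^6 cells/100 µl pretreated with compound (100 µM) 20 min at 37 °C, then exposed to equal volume of H2O2 (300 µM) 1 h at 37 °C; untreated cells held 1 h 20 min. Cells washed twice in cold PBS, stained FITC-Annexin V/propidium iodide 15 min at room temperature in dark. 10,000 cells read by flow cytometry (ex 488 nm; em 530, 670 nm); quadrant percentages.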

[2] = Antiischemic activity in forebrain neurons assessed as necrotic neuronal population at 100 uM after 20 mins; type: functional, Homo sapiens, Neuron; how it was run: as §1
[3] = Antiischemic activity in forebrain neurons assessed as viable cells at 100 uM after 20 mins; type: functional; conditions: Homo sapiens, Neuron, read-out: Activity; how it was run: as §1
[4] = Antiischemic activity in forebrain neurons assessed as necrotic and delayed apoptotic neuronal population at 100 uM after 20 mins; type: functional, Homo sapiens, Neuron; how it was run: as §1

`CSCC[C@H]1NCc2ccccc2NC1=O` gave an Activity [1] of 16.96%, an Activity [2] of 0.52% and a viability at 100 µM [3] of 77.8%. It also gave an Activity [4] of 3.98%.

Work on `CSCC[C@@H]1NCc2ccccc2NC1=O` yielded an Activity [1] of 9.08%, an Activity [2] of 4.73% and a viability at 100 µM [3] of 82.7%. The Activity [4] was 3.5%.

For `O=C1Nc2ccccc2CN[C@H]1Cc1c[nH]c2ccccc12`, the Activity [1] was 30.86%, the Activity [2] was 4.33% and the viability at 100 µM [3] was 61.3%. For the same molecule, the Activity [4] was 3.55%.

With `O=C1Nc2ccccc2CN2CCC[C@@H]12` the Activity [1] was 23.27%, the Activity [2] was 5.51% and the viability at 100 µM [3] was 66.2%. The Activity [4] was 5.04%.

In the case of `O=C1Nc2ccccc2CN[C@H]1Cc1ccccc1`, the Activity [1] is reported as 25.58%, the Activity [2] is reported as 2.07% and the viability at 100 µM [3] is reported as 70.1%. It also gave an Activity [4] of 1.21%.

Molecule `NC(=O)CC[C@@H]1NCc2ccccc2NC1=O` has an Activity [1] of 24.93%, an Activity [2] of 4.75% and a viability at 100 µM [3] of 67.2%. It also gave an Activity [4] of 3.12%.

Work on `C[C@@H]1NCc2ccccc2NC1=O` yielded an Activity [1] of 29.47%, an Activity [2] of 5.35% and a viability at 100 µM [3] of 60.4%. It also gave an Activity [4] of 4.8%.

`O=C1Nc2ccccc2CN[C@H]1Cc1ccc(OCc2ccccc2)cc1` showed an Activity [1] of 23.63%, an Activity [2] of 4.99% and a viability at 100 µM [3] of 66.5%. It also gave an Activity [4] of 4.83%.

`O=C1Nc2ccccc2CN[C@H]1CSCc1ccccc1` showed an Activity [1] of 26.01%, an Activity [2] of 5.05% and a viability at 100 µM [3] of 64.4%. For the same molecule, the Activity [4] was 4.58%.

`O=C1Nc2ccccc2CN[C@@H]1Cc1ccccc1` showed an Activity [1] of 17.26%, an Activity [2] of 0.68% and a viability at 100 µM [3] of 79%. It also gave an Activity [4] of 0.68%.

Work on `C[C@H]1NCc2ccccc2NC1=O` yielded an Activity [1] of 26.85%, an Activity [2] of 0.98% and a viability at 100 µM [3] of 69%. For the same molecule, the Activity [4] was 3.2%.

`COC(=O)C[C@@H]1NCc2ccccc2NC1=O` showed an Activity [1] of 25.75%, an Activity [2] of 4.73% and a viability at 100 µM [3] of 65.2%. The Activity [4] was 4.28%.

Molecule `O=C1Nc2ccccc2CN2C[C@@H](O)C[C@@H]12` has an Activity [1] of 3.79%, an Activity [2] of 5.68% and a viability at 100 µM [3] of 87.5%. For the same molecule, the Activity [4] was 3.08%.

With `O=C1Nc2ccccc2CN2C(=O)CC[C@@H]12` the Activity [1] was 24.62%, the Activity [2] was 5.56% and the viability at 100 µM [3] was 66.1%. For the same molecule, the Activity [4] was 3.75%.

For `O=C1Nc2ccccc2CN2CCC[C@H]12`, the Activity [1] was 11.72%, the Activity [2] was 0.64% and the viability at 100 µM [3] was 84.5%. The Activity [4] was 3.1%.

Molecule `O=C1Nc2ccccc2CN[C@@H]1Cc1c[nH]c2ccccc12` has an Activity [1] of 21.06%, an Activity [2] of 0.5% and a viability at 100 µM [3] of 75%. The Activity [4] was 3.47%.
